Source: ChEMBL document CHEMBL1156310, “Stepwise synthesis of oligonucleotide-peptide conjugates containing guanidinium and lipophilic groups in their 3'-termini” (Bioorg Med Chem Lett, 2010)

Tests used:
SH-SY5Y [1] = experiment: Antisense activity in human SH-SY5Y cells assessed as inhibition of luciferase gene expression at 60 nM after 22 hrs by luminometry in the presence of lipofectamine 2000; assay type: functional
Method in brief: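 SH-SY5Y cells cotransfected via Lipofectamine 2000 with Renilla (target) and firefly (internal control) luciferase plasmids plus phosphorothioate ASO derivatives at 60 nM, targeting Renilla mRNA site 21-38; scrambled sequences as controls. Read-out: Renilla luciferase inhibition normalized to firefly.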

SH-SY5Y [2] = experiment: Cellular uptake in human SH-SY5Y cells at 300 nM after 22 hrs by dual leucifearse reporter assay; assay type: ADME, cell-based; settings: 0.3 µM
Method in brief: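 Dual-luciferase plasmids (Renilla target, firefly internal control) transfected into SH-SY5Y; after 3 h, medium replaced with fresh medium containing ASO-peptide conjugates (150, 200, 300 nM) without Lipofectamine 2000. Luciferase activities measured 22 h after transfection; knockdown expressed as inhibition of Renilla expression. Phosphorothioate ASO targets Renilla mRNA 21-38 site.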

Compound | inhibition at 0.06 µM (SH-SY5Y [1]) | Drug uptake (SH-SY5Y [2])
Cc1cn([C@H]2C[C@H](OP(O)(=S)OC[C@H]3O[C@@H](n4cc(C)c(=O)[nH]c4=O)C[C@@H]3OP(O)(=S)OC[C@H]3O[C@@H](n4cnc5c(=O)[nH]c(N)nc54)[C@H](O)[C@@H]3OP(O)(=S)OC[C@H]3O[C@@H](n4cc(C)c(=O)[nH]c4=O)C[C@@H]3OP(O)(=S)OC[C@H]3O[C@@H](n4cc(C)c(=O)[nH]c4=O)C[C@@H]3OP(O)(=S)OC[C@H]3O[C@@H](n4cc(C)c(=O)[nH]c4=O)C[C@@H]3OP(O)(=S)OC[C@H]3O[C@@H](n4ccc(N)nc4=O)[C@H](O)[C@@H]3OP(O)(=S)OC[C@H]3O[C@@H](n4ccc(N)nc4=O)[C@H](O)[C@@H]3OP(O)(=S)OC[C@H]3O[C@@H](n4cc(C)c(=O)[nH]c4=O)C[C@@H]3OP(O)(=S)OC[C@H]3O[C@@H](n4cc(C)c(=O)[nH]c4=O)C[C@@H]3OP(O)(=S)OC[C@H]3O[C@@H](n4cc(C)c(=O)[nH]c4=O)C[C@@H]3OP(O)(=S)OC[C@H]3O[C@@H](n4cnc5c(=O)[nH]c(N)nc54)[C@H](O)[C@@H]3OP(O)(=S)OC[C@H]3O[C@@H](n4ccc(N)nc4=O)[C@H](O)[C@@H]3O)[C@@H](COP(O)(=S)O[C@H]3[C@@H](O)[C@H](n4ccc(N)nc4=O)O[C@@H]3COP(O)(=S)O[C@H]3C[C@H](n4cc(C)c(=O)[nH]c4=O)O[C@@H]3COP(O)(=S)O[C@H]3[C@@H](O)[C@H](n4cnc5c(=O)[nH]c(N)nc54)O[C@@H]3COP(O)(=S)O[C@H]3[C@@H](O)[C@H](n4cnc5c(=O)[nH]c(N)nc54)O[C@@H]3COP(O)(=S)O[C@H]3[C@@H](O)[C@H](n4cnc5c(N)ncnc54)O[C@@H]3COP(O)(=S)OCCCC(=O)N[C@H](CCCCN)C(=O)N[C@@H](CCCCN)C(=O)N[C@H](CCCCN)C(=O)N[C@@H](CCCCN)C(=O)N[C@H](CCCCN)C(=O)N[C@@H](CCCCN)C(=O)N[C@H](CCCCN)C(=O)N[C@@H](CCCCN)C(=O)NCCCCCCO)O2)c(=O)[nH]c1=O (stereo not given in full) | 65% | 11%
CCCCCCCCc1ccc(NC(=O)NCCCC[C@@H](NC(=O)CCCOP(O)(=S)OC[C@H]2O[C@@H](n3cnc4c(N)ncnc43)[C@H](O)[C@@H]2OP(O)(=S)OC[C@H]2O[C@@H](n3cnc4c(=O)[nH]c(N)nc43)[C@H](O)[C@@H]2OP(O)(=S)OC[C@H]2O[C@@H](n3cnc4c(=O)[nH]c(N)nc43)[C@H](O)[C@@H]2OP(O)(=S)OC[C@H]2O[C@@H](n3cc(C)c(=O)[nH]c3=O)C[C@@H]2OP(O)(=S)OC[C@H]2O[C@@H](n3ccc(N)nc3=O)[C@H](O)[C@@H]2OP(O)(=S)OC[C@H]2O[C@@H](n3cc(C)c(=O)[nH]c3=O)C[C@@H]2OP(O)(=S)OC[C@H]2O[C@@H](n3cc(C)c(=O)[nH]c3=O)C[C@@H]2OP(O)(=S)OC[C@H]2O[C@@H](n3cnc4c(=O)[nH]c(N)nc43)[C@H](O)[C@@H]2OP(O)(=S)OC[C@H]2O[C@@H](n3cc(C)c(=O)[nH]c3=O)C[C@@H]2OP(O)(=S)OC[C@H]2O[C@@H](n3cc(C)c(=O)[nH]c3=O)C[C@@H]2OP(O)(=S)OC[C@H]2O[C@@H](n3cc(C)c(=O)[nH]c3=O)C[C@@H]2OP(O)(=S)OC[C@H]2O[C@@H](n3ccc(N)nc3=O)[C@H](O)[C@@H]2OP(O)(=S)OC[C@H]2O[C@@H](n3ccc(N)nc3=O)[C@H](O)[C@@H]2OP(O)(=S)OC[C@H]2O[C@@H](n3cc(C)c(=O)[nH]c3=O)C[C@@H]2OP(O)(=S)OC[C@H]2O[C@@H](n3cc(C)c(=O)[nH]c3=O)C[C@@H]2OP(O)(=S)OC[C@H]2O[C@@H](n3cc(C)c(=O)[nH]c3=O)C[C@@H]2OP(O)(=S)OC[C@H]2O[C@@H](n3cnc4c(=O)[nH]c(N)nc43)[C@H](O)[C@@H]2OP(O)(=S)OC[C@H]2O[C@@H](n3ccc(N)nc3=O)[C@H](O)[C@@H]2O)C(=O)NCCCCCCO)cc1 (stereo not given in full) | 8% | 
CCCCCCCCNC(=O)NCCCC[C@@H](NC(=O)CCCOP(O)(=S)OC[C@H]1O[C@@H](n2cnc3c(N)ncnc32)[C@H](O)[C@@H]1OP(O)(=S)OC[C@H]1O[C@@H](n2cnc3c(=O)[nH]c(N)nc32)[C@H](O)[C@@H]1OP(O)(=S)OC[C@H]1O[C@@H](n2cnc3c(=O)[nH]c(N)nc32)[C@H](O)[C@@H]1OP(O)(=S)OC[C@H]1O[C@@H](n2cc(C)c(=O)[nH]c2=O)C[C@@H]1OP(O)(=S)OC[C@H]1O[C@@H](n2ccc(N)nc2=O)[C@H](O)[C@@H]1OP(O)(=S)OC[C@H]1O[C@@H](n2cc(C)c(=O)[nH]c2=O)C[C@@H]1OP(O)(=S)OC[C@H]1O[C@@H](n2cc(C)c(=O)[nH]c2=O)C[C@@H]1OP(O)(=S)OC[C@H]1O[C@@H](n2cnc3c(=O)[nH]c(N)nc32)[C@H](O)[C@@H]1OP(O)(=S)OC[C@H]1O[C@@H](n2cc(C)c(=O)[nH]c2=O)C[C@@H]1OP(O)(=S)OC[C@H]1O[C@@H](n2cc(C)c(=O)[nH]c2=O)C[C@@H]1OP(O)(=S)OC[C@H]1O[C@@H](n2cc(C)c(=O)[nH]c2=O)C[C@@H]1OP(O)(=S)OC[C@H]1O[C@@H](n2ccc(N)nc2=O)[C@H](O)[C@@H]1OP(O)(=S)OC[C@H]1O[C@@H](n2ccc(N)nc2=O)[C@H](O)[C@@H]1OP(O)(=S)OC[C@H]1O[C@@H](n2cc(C)c(=O)[nH]c2=O)C[C@@H]1OP(O)(=S)OC[C@H]1O[C@@H](n2cc(C)c(=O)[nH]c2=O)C[C@@H]1OP(O)(=S)OC[C@H]1O[C@@H](n2cc(C)c(=O)[nH]c2=O)C[C@@H]1OP(O)(=S)OC[C@H]1O[C@@H](n2cnc3c(=O)[nH]c(N)nc32)[C@H](O)[C@@H]1OP(O)(=S)OC[C@H]1O[C@@H](n2ccc(N)nc2=O)[C@H](O)[C@@H]1O)C(=O)NCCCCCCO (stereo not given in full) | 55% | 
Cc1cn([C@H]2C[C@H](OP(O)(=S)OC[C@H]3O[C@@H](n4cc(C)c(=O)[nH]c4=O)C[C@@H]3OP(O)(=S)OC[C@H]3O[C@@H](n4cnc5c(=O)[nH]c(N)nc54)[C@H](O)[C@@H]3OP(O)(=S)OC[C@H]3O[C@@H](n4cc(C)c(=O)[nH]c4=O)C[C@@H]3OP(O)(=S)OC[C@H]3O[C@@H](n4cc(C)c(=O)[nH]c4=O)C[C@@H]3OP(O)(=S)OC[C@H]3O[C@@H](n4cc(C)c(=O)[nH]c4=O)C[C@@H]3OP(O)(=S)OC[C@H]3O[C@@H](n4ccc(N)nc4=O)[C@H](O)[C@@H]3OP(O)(=S)OC[C@H]3O[C@@H](n4ccc(N)nc4=O)[C@H](O)[C@@H]3OP(O)(=S)OC[C@H]3O[C@@H](n4cc(C)c(=O)[nH]c4=O)C[C@@H]3OP(O)(=S)OC[C@H]3O[C@@H](n4cc(C)c(=O)[nH]c4=O)C[C@@H]3OP(O)(=S)OC[C@H]3O[C@@H](n4cc(C)c(=O)[nH]c4=O)C[C@@H]3OP(O)(=S)OC[C@H]3O[C@@H](n4cnc5c(=O)[nH]c(N)nc54)[C@H](O)[C@@H]3OP(O)(=S)OC[C@H]3O[C@@H](n4ccc(N)nc4=O)[C@H](O)[C@@H]3O)[C@@H](COP(O)(=S)O[C@H]3[C@@H](O)[C@H](n4ccc(N)nc4=O)O[C@@H]3COP(O)(=S)O[C@H]3C[C@H](n4cc(C)c(=O)[nH]c4=O)O[C@@H]3COP(O)(=S)O[C@H]3[C@@H](O)[C@H](n4cnc5c(=O)[nH]c(N)nc54)O[C@@H]3COP(O)(=S)O[C@H]3[C@@H](O)[C@H](n4cnc5c(=O)[nH]c(N)nc54)O[C@@H]3COP(O)(=S)O[C@H]3[C@@H](O)[C@H](n4cnc5c(N)ncnc54)O[C@@H]3COP(O)(=S)OCCCC(=O)NCCCCCCO)O2)c(=O)[nH]c1=O (stereo not given in full) | 69% | 
